Laboratory results from ChEMBL document CHEMBL2390916, “Low molecular weight dual inhibitors of factor Xa and fibrinogen binding to GPIIb/IIIa with highly overlapped pharmacophores” (Eur J Med Chem, 2013).
pIC50, pKi: −log10 of the molar value.

Experiments:
[1] = target: Integrin alpha-IIb/beta-3 (Homo sapiens, UniProt P05106+P08514); test: Displacement of biotinylated fibrinogen from human glycoprotein 2b/3a receptor after 2 hrs by chemiluminescence assay; assay type: protein-complex assay
Summary of the method: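 Solid-phase competitive binding: purified human GPIIb/IIIa coated overnight at 4 °C in Tris buffer pH 7.4 with 1 mM Ca2+, Mg2+, Mn2+; blocked with 1% BSA. Serially diluted inhibitor plus biotinylated human fibrinogen, 2 h rt; peroxidase anti-biotin antibody 1 h, chemiluminescent read.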

Trypsin = Trypsin (Homo sapiens, UniProt P07477+P07478+P35030); test: Inhibition of trypsin (unknown origin) using S-2222 as substrate incubated for 15 mins prior to substrate addition measured every 10 secs by spectrophotometric analysis; assay type: protein assay
Summary of the method: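 Trypsin at 0.5 nkat/mL final with S-2222 at 50 and 100 µM final. Inhibitor 0.5–100 µM, diluted from 10 mM DMSO stocks, preincubated 15 min at 25 °C with enzyme in HBSA buffer before substrate; absorbance at 405 nm every 10 s. Triplicate at three inhibitor and two substrate levels; Ki from initial rates (Cheng–Prusoff), averaged.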

Prothrombin = Prothrombin (Homo sapiens, UniProt P00734); test: Inhibition of thrombin (unknown origin) using S-2238 as substrate incubated for 15 mins prior to substrate addition measured every 10 secs by spectrophotometric analysis
Coagulation factor X = Coagulation factor X (Homo sapiens, UniProt P00742); test: Inhibition of F10a (unknown origin) using S-2222 as substrate incubated for 15 mins prior to substrate addition measured every 10 secs by spectrophotometric analysis
Chain of Coagulation factor X (P00742 41-179 limits assumed): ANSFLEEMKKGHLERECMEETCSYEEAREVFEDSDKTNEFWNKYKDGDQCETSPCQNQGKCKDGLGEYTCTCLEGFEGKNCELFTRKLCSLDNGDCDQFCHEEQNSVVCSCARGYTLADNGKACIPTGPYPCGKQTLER
Chain of Coagulation factor X (P00742 235-488 limits assumed): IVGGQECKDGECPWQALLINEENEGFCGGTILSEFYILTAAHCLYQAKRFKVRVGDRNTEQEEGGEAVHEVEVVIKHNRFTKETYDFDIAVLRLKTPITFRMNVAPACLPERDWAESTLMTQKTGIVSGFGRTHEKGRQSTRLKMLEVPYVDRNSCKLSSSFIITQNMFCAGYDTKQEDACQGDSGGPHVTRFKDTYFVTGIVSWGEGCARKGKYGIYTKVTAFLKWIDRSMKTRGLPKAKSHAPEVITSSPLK
Summary of the method: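 Inhibitor 0.5–100 µM (from 10 mM DMSO stocks) preincubated with enzyme in HBSA buffer 15 min, 25 °C; A405 read every 10 s. Triplicate, three inhibitor × two substrate concentrations; Ki from initial linear rates via Cheng–Prusoff, averaged.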

Chain of Integrin alpha-IIb/beta-3 (P05106 27-788 limits assumed): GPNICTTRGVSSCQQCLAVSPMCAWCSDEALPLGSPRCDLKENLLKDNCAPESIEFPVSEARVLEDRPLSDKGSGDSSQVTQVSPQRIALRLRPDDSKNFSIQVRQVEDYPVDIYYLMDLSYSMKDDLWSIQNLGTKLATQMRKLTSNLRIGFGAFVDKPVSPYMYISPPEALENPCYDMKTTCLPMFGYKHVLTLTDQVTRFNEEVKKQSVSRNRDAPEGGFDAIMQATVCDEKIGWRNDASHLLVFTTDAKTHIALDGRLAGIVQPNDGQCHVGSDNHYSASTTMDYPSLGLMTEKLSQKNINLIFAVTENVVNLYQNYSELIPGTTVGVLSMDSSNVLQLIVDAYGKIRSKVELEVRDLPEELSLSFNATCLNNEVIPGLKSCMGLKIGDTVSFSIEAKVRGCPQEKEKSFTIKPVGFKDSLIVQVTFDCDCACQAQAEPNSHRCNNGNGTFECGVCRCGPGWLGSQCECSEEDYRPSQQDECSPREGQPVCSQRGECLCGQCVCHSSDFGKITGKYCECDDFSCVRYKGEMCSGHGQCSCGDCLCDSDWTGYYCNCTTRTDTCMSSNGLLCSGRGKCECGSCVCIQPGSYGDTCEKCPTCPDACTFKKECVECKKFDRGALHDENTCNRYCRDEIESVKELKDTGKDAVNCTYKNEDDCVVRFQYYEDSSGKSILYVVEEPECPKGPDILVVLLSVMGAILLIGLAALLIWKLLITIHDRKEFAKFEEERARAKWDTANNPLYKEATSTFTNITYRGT
Chain of Integrin alpha-IIb/beta-3 (P08514 32-887 limits assumed): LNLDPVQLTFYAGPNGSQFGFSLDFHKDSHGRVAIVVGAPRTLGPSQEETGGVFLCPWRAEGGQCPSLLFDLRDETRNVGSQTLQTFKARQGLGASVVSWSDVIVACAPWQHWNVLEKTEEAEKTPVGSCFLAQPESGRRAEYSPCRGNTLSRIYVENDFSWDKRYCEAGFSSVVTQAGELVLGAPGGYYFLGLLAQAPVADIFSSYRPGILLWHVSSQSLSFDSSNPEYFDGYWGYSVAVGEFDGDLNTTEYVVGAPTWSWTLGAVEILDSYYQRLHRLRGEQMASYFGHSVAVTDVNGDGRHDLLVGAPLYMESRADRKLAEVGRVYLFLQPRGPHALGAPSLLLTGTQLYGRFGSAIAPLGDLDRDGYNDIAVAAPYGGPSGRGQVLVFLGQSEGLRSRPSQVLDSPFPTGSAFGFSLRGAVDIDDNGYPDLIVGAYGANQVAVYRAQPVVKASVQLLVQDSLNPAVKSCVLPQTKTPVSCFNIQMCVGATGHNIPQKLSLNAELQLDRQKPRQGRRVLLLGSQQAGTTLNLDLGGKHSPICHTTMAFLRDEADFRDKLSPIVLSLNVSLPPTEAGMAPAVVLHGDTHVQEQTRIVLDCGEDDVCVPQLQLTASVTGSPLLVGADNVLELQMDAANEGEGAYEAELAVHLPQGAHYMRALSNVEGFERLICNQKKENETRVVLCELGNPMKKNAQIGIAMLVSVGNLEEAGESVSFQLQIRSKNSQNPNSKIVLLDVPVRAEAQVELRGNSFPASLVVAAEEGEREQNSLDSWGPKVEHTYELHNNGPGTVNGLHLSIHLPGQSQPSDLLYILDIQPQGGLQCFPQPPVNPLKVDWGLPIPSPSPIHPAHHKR
Chain of Integrin alpha-IIb/beta-3 (P08514 891-1039 limits assumed): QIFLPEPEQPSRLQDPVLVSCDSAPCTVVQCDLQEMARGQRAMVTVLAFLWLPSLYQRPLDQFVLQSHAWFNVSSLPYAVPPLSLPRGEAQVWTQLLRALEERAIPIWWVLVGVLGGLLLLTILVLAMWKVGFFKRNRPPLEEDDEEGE

Compound | pIC50 [1] | Ki (Trypsin) [µM] | pKi (Prothrombin) | pKi (Coagulation factor X)
O=C(NC[C@@H]1CN(c2ccc(N3CCC(C(=O)O)CC3)cc2)C(=O)O1)c1ccc(Cl)s1 | < 3.52 | – | – | –
O=C(NC[C@H]1CN(c2ccc(N3CCC(C(=O)O)CC3)cc2)C(=O)O1)c1ccc(Cl)s1 | < 3.52 | – | – | –
CCOC(=O)C1CCN(c2ccc(N3C[C@H](CNC(=O)c4cnc(N)s4)OC3=O)cc2)CC1.O=C(O)C(F)(F)F | < 3.52 | > 100 | < 4.00 | 4.26
Nc1ncc(C(=O)NC[C@H]2CN(c3ccc(N4CCC(C(=O)O)CC4)cc3)C(=O)O2)s1.O=C(O)C(F)(F)F | 4.11 | > 100 | < 4.00 | 4.31
CCOC(=O)C1CCN(c2ccc(N3C[C@@H](CNC(=O)c4cnc(N)s4)OC3=O)cc2)CC1.O=C(O)C(F)(F)F | < 3.52 | > 100 | < 4.00 | 3.95
Nc1ncc(C(=O)NC[C@@H]2CN(c3ccc(N4CCC(C(=O)O)CC4)cc3)C(=O)O2)s1.O=C(O)C(F)(F)F | 4.77 | > 100 | < 4.00 | 4.05
CCOC(=O)C1CCCN(c2ccc(N3C[C@H](CNC(=O)c4cnc(N)s4)OC3=O)cc2)C1.O=C(O)C(F)(F)F (stereo not given in full) | < 3.52 | > 100 | < 4.00 | 4.31
Nc1ncc(C(=O)NC[C@H]2CN(c3ccc(N4CCCC(C(=O)O)C4)cc3)C(=O)O2)s1.O=C(O)C(F)(F)F (stereo not given in full) | < 3.52 | > 100 | < 4.00 | 4.32
CCOC(=O)C1CCCCN1c1ccc(N2C[C@H](CNC(=O)c3cnc(N)s3)OC2=O)cc1.O=C(O)C(F)(F)F (stereo not given in full) | < 3.52 | > 100 | < 4.00 | 4.54
CCOC(=O)C1CCN(c2ccc(N3C[C@H](CNC(=O)c4cnc(N)s4)OC3=O)cc2)C(=O)C1.O=C(O)C(F)(F)F (stereo not given in full) | < 3.52 | > 100 | < 4.00 | 4.42
CCOC(=O)C1(C)CCCN(c2ccc(N3C[C@H](CNC(=O)c4cnc(N)s4)OC3=O)cc2)C1=O.O=C(O)C(F)(F)F (stereo not given in full) | < 3.52 | > 100 | < 4.00 | 4.25
CC1(C(=O)O)CCCN(c2ccc(N3C[C@H](CNC(=O)c4cnc(N)s4)OC3=O)cc2)C1=O.O=C(O)C(F)(F)F (stereo not given in full) | < 3.52 | > 100 | < 4.00 | 4.95
O=C(NC[C@H]1CN(c2ccc(N3CCC(C(=O)O)CC3)cc2)C(=O)O1)c1ccc(-c2noc(=O)[nH]2)cc1 | 4.80 | > 100 | < 4.00 | < 4.00
O=C(NC[C@@H]1CN(c2ccc(N3CCC(C(=O)O)CC3)cc2)C(=O)O1)c1ccc(-c2noc(=O)[nH]2)cc1 | 6.06 | > 100 | < 4.00 | < 4.00
